Calls of active or inactive are those of the source. The calls are words filed in the database; no cut-off is given here.
Columns and labels:
Sporosarcina pasteurii [1] = test: Competitive inhibition of Sporosarcina pasteurii CCM 2056 urease using urea as substrate assessed as ammonia levels after 120 mins by Lineweaver-Burk plot analysis
Summary of the method: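 Purified native S. pasteurii urease (113.5 pM final) preincubated with rising inhibitor levels in 3 mM phosphate buffer pH 7.5, 37°C, until equilibrium; urea 1–60 mM then added. Initial rates measured by phenol-hypochlorite ammonia read-out; mode and constants from Lineweaver-Burk plots using at least 5 inhibitor concentrations.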

Sporosarcina pasteurii [2] = test: Reversible inhibition of Sporosarcina pasteurii CCM 2056 urease using urea as substrate assessed as ammonia levels after 120 mins by fast dilution assay
[3] = Steady state inhibition of Sporosarcina pasteurii CCM 2056 urease using urea as substrate assessed as inhibition constant for final enzyme conformation-inhibitor complex by measuring ammonia levels after 120 mins by phenol-hypochlorite method
Summary of the method: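 S. pasteurii urease (113.5 pM final) added to stirred mixtures with 25 mM urea and varied inhibitor (water or DMF), 3 mM phosphate pH 7.5, 37°C. Ammonia sampled over 120 min by phenol-hypochlorite. Progress curves fitted to integrated slow-binding equation. Ki and Ki* derived using Km and Vmax of uninhibited enzyme.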

[4] = biological target: T1, Urease subunit alpha/Urease subunit beta (Helicobacter pylori (strain ATCC 700392 / 26695) (Campylobacterpylori), UniProt P69996); test: (§1) Inhibition of recombinant Helicobacter pylori urease expressed in Escherichia coli rosetta DE3 using urea as substrate assessed as transformed cell urea splitting activity after 2 hrs by Berthelot assay
Summary of the method: (§2)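 E. coli Rosetta pGEM::ureOP cells grown in LB with ampicillin at 37°C, induced with 0.75 mM IPTG and 0.75 mM Ni²⁺ for 24 h at 22°C, then washed thrice in PBS. Cells (1×10⁹ cfu/mL final) start the reaction in 10 mM PBS with 5 mM urea and inhibitor. Timed aliquots read by Berthelot; triplicate.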

[5] = biological target: T1, Urease subunit alpha/Urease subunit beta; test: Inhibition of recombinant Helicobacter pylori urease expressed in Escherichia coli rosetta DE3 using urea as substrate assessed as transformed cell urea splitting activity preincubated for 2 hrs followed by substrate addition measured after 2 hrs by Berthelot assay
Summary of the method: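 Induced, PBS-washed E. coli Rosetta pGEM::ureOP cells (1×10⁹ cfu/mL) held 2 h with inhibitor in 10 mM PBS. Urea then added to 5 mM. Ammonia in timed aliquots measured by Berthelot assay against an inhibitor-free reference. DMF effect checked. Three repeats.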

[6] = biological target: T2, Urease subunit alpha/Urease subunit beta (Helicobacter pylori (strain ATCC 700392 / 26695) (Campylobacterpylori), UniProt P69996+P14916); test: (§3) Inhibition of urease in Helicobacter pylori J99 in Brucella broth using urea as substrate after 2 hrs by Berthelot assay; assay type: protein-complex assay
Summary of the method: (§4)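 H. pylori J99 passaged on blood Columbia agar, microaerophilic, 37°C. Then grown 48 h in Brucella broth with 5% FBS and 1% IsoVitalex, spun once and resuspended in 10 mM PBS pH 7.2 without washing. About 1×10⁷ cfu/mL added to PBS with 5 mM urea and inhibitor. Berthelot ammonia read-out, triplicate.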

[7] = biological target: T1, Urease subunit alpha/Urease subunit beta; test: (§5) Inhibition of urease in Helicobacter pylori J99 in Brucella broth using urea as substrate preincubated for 2 hrs followed by substrate addition measured after 2 hrs by Berthelot assay; assay type: protein-complex assay
Summary of the method: (§6)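 Unwashed H. pylori J99 cells from 48 h Brucella broth culture (5% FBS, 1% IsoVitalex), resuspended in 10 mM PBS pH 7.2, about 1×10⁷ cfu/mL. Cells preincubated 2 h with inhibitor before 5 mM urea was added. Timed aliquots assayed by Berthelot method; three repeats.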

[8] = biological target: T1, Urease subunit alpha/Urease subunit beta; test: as §3; assay type: protein-complex assay; summary of the method: as §4
[9] = biological target: Urease subunit alpha/Urease subunit beta (Helicobacter pylori (strain ATCC 700392 / 26695) (Campylobacterpylori)) (UniProt P69996+P14916); test: Competitive reversible inhibition of recombinant Helicobacter pylori urease […] in transformed Escherichia coli rosetta DE3 after 120 mins by Lineweaver-Burk plot analysis; assay type: protein-complex assay
Summary of the method: (§7)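 Homogeneous recombinant H. pylori urease purified from E. coli Rosetta (DE3) pGEM::ureOP (488 pM final) added to mixtures with rising inhibitor levels and 0.1–2.5 mM urea, 3 mM phosphate pH 7.5, 37°C. Ammonia measured by Berthelot reaction. Ki from Lineweaver-Burk plots, at least 5 inhibitor concentrations, in triplicate.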

[10] = biological target: T1, Urease subunit alpha/Urease subunit beta; test: Inhibition of recombinant Helicobacter pylori urease expressed in Escherichia coli rosetta DE3 after 120 mins by Berthelot colorimetric analysis; summary of the method: as §7
[11] = biological target: T2, Urease subunit alpha/Urease subunit beta; test: as §1; summary of the method: as §2
[12] = biological target: T2, Urease subunit alpha/Urease subunit beta; test: as §5; assay type: protein-complex assay; summary of the method: as §6
[13] = biological target: T1, Urease subunit alpha/Urease subunit beta; test: Inhibition of Helicobacter pylori ATCC 43504 urease assessed as amount of ammonia after 15 mins by indophenol method; assay type: protein-complex assay

T1 sequence (P69996 whole entry): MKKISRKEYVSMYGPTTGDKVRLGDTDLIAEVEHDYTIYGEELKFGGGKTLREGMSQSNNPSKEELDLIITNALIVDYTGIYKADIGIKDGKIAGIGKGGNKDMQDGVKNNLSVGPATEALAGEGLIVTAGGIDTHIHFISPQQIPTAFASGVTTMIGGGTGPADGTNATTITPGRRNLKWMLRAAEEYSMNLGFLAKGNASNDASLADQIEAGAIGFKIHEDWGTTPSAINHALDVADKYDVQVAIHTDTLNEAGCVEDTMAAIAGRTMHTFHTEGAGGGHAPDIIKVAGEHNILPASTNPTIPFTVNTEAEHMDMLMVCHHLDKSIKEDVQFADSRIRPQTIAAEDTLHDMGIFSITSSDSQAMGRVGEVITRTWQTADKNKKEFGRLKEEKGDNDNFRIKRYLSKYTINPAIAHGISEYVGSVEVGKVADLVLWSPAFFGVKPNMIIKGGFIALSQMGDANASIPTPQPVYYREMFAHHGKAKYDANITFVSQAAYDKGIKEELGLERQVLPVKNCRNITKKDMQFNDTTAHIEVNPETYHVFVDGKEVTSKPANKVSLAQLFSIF
T1 sequence (P14916 whole entry, further chain): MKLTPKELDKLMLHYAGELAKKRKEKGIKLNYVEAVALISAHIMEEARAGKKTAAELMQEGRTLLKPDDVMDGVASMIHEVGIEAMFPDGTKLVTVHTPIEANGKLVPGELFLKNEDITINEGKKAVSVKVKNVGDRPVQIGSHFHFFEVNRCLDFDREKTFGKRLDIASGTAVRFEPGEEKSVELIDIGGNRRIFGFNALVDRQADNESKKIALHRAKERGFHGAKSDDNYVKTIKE
T2 sequence (P69996 whole entry): as the sequence (P69996 whole entry) above
T2 sequence (P14916 whole entry): as the sequence (P14916 whole entry, further chain) above
Urease subunit alpha/Urease subunit beta (Helicobacter pylori (strain ATCC 700392 / 26695) (Campylobacterpylori)), sequence (P14916 whole entry, looked up): as the sequence (P14916 whole entry, further chain) above
Urease subunit alpha/Urease subunit beta (Helicobacter pylori (strain ATCC 700392 / 26695) (Campylobacterpylori)), sequence (P69996 whole entry, looked up): as the sequence (P69996 whole entry) above

## CCC(C)[C@@H](C(=O)OC)n1[se]c2ccccc2c1=O (stereo partly drawn)
Sporosarcina pasteurii [1]
  competitive inhibition (qualitative call): Active
Sporosarcina pasteurii [2]
  reversible inhibition (qualitative): Active
[3]
  Ki: 0.164 µM
[4]
  IC50: 96 µM
[5]
  IC50: 25.8 µM
[6]
  IC50: Not Active
[7]
  IC50: 4.07 µM

## O=c1[nH][se]c2ccccc12
Sporosarcina pasteurii [1]
  competitive inhibition (qualitative call): Active
Sporosarcina pasteurii [2]
  reversible inhibition (qualitative): Active
[3]
  Ki: 0.0247 µM
[4]
  IC50: 48.6 µM
[5]
  IC50: 1.28 µM
[6]
  IC50: Not Active
[7]
  IC50: 6.92 µM

## COC(=O)[C@H](C)n1[se]c2ccccc2c1=O
Sporosarcina pasteurii [1]
  competitive inhibition (qualitative call): Active
Sporosarcina pasteurii [2]
  reversible inhibition (qualitative): Active
[3]
  Ki: 0.0326 µM
[4]
  IC50: 75 µM
[5]
  IC50: 19 µM
[8]
  IC50: 75.1 µM
[7]
  IC50: 3.91 µM

## CCC(CO)NC(=O)c1ccccc1[Se][Se]c1ccccc1C(=O)NC(CC)CO (stereo not drawn)
Sporosarcina pasteurii [1]
  competitive inhibition (qualitative call): Active
Sporosarcina pasteurii [2]
  reversible inhibition (qualitative): Active
[3]
  Ki: 0.00462 µM
[9]
  inhibition mode (competitive reversible): Active
[10]
  Ki: 3.26 µM
[11]
  IC50: Not Active
[5]
  IC50: 108 µM
[6]
  IC50: Not Active
[7]
  IC50: 115 µM

## O=C(O)c1ccccc1[Se][Se]c1ccccc1C(=O)O
Sporosarcina pasteurii [1]
  competitive inhibition (qualitative call): Active
Sporosarcina pasteurii [2]
  reversible inhibition (qualitative): Active
[3]
  Ki: 319 µM
[11]
  IC50: Not Active
[5]
  IC50: 794 µM
[6]
  IC50: Not Active
[12]
  IC50: Not Active

## O=c1c2ccccc2[se]n1[C@H](CO)c1ccccc1
Sporosarcina pasteurii [1]
  competitive inhibition (qualitative call): Active
Sporosarcina pasteurii [2]
  reversible inhibition (qualitative): Active
[3]
  Ki: 0.0121 µM
[4]
  IC50: 79 µM
[5]
  IC50: 22.7 µM
[6]
  IC50: Not Active
[7]
  IC50: 5.03 µM

## O=C(O)CCCn1[se]c2ccccc2c1=O
Sporosarcina pasteurii [1]
  competitive inhibition (qualitative call): Active
Sporosarcina pasteurii [2]
  reversible inhibition (qualitative): Active
[3]
  Ki: 0.806 µM
[4]
  IC50: 103 µM
[5]
  IC50: 37 µM
[6]
  IC50: Not Active
[7]
  IC50: 98 µM

## COCCCOc1ccnc(C[S+]([O-])c2nc3ccccc3[nH]2)c1C (stereo not drawn) [RABEPRAZOLE]
[13]
  IC50: 0.29 µM

## CC(=O)NO [ACETOHYDROXAMIC ACID]
Sporosarcina pasteurii [1]
  competitive inhibition (qualitative call): Active
Sporosarcina pasteurii [2]
  reversible inhibition (qualitative): Active
[3]
  Ki: 3.3 µM
[10]
  Ki: 96 µM
[4]
  IC50: 154 µM
[5]
  IC50: 96 µM
[6]
  IC50: Not Active
[7]
  IC50: 156 µM

## COC(=O)CNC(=O)c1ccccc1[Se][Se]c1ccccc1C(=O)NCC(=O)OC
Sporosarcina pasteurii [1]
  competitive inhibition (qualitative call): Active
Sporosarcina pasteurii [2]
  reversible inhibition (qualitative): Active
[3]
  Ki: 0.00667 µM
[9]
  inhibition mode (competitive reversible): Active
[10]
  Ki: 0.915 µM
[11]
  IC50: Not Active
[5]
  IC50: 85 µM
[6]
  IC50: Not Active
[7]
  IC50: 83.5 µM

## C[C@H](NC(=O)c1ccccc1[Se][Se]c1ccccc1C(=O)N[C@@H](C)C(=O)O)C(=O)O
Sporosarcina pasteurii [1]
  competitive inhibition (qualitative call): Active
Sporosarcina pasteurii [2]
  reversible inhibition (qualitative): Active
[3]
  Ki: 14.9 µM
[4]
  IC50: 85 µM
[5]
  IC50: 25.9 µM
[6]
  IC50: Not Active
[7]
  IC50: 183 µM

## O=C(O)C[C@@H](C(=O)O)n1[se]c2ccccc2c1=O
Sporosarcina pasteurii [1]
  competitive inhibition (qualitative call): Active
Sporosarcina pasteurii [2]
  reversible inhibition (qualitative): Active
[3]
  Ki: 2.41 µM
[4]
  IC50: 388 µM
[5]
  IC50: 319 µM
[6]
  IC50: Not Active
[7]
  IC50: 50.8 µM
